According to PubChem BioAssay:
Results filed as inconclusive are left out.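 The calls were made as follows, unless noted: active = viability at or below 27.92% in each of two runs, the all-compound median minus 4 SD; inconclusive = no clear call, values can overlap the other calls; inactive = the rest.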

What was measured:
[1] = OD615 S. cerevisiae growth inhibition, permissive medium, pilot counter-assay, permissive growth control for S. cerevisiae lifespan shortening project (AID 705;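 active = growth inhibition above 25% in both replicates, a cutoff set 3 SD above the mean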); conditions: OD615, 24 h, at 10 µM, hits give high values
Procedure, shortened: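 assay system = Saccharomyces cerevisiae strain carrying genetically modified DeaD replicative-lifespan system | technique = absorbance (optical density) at 615 nm | buffer or medium = permissive raffinose/galactose medium | timing = cells pre-grown 4 h, then 24 h compound exposure, 30 °C humidified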

[2] = Restrictive medium S. cerevisiae growth inhibition, OD615, pilot screen of yeast lifespan reduction project, restrictive growth control (AID 706;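 active = growth inhibition above a set limit, 3 SD over mean compound inhibition, in both replicates, cut at about 43% in these data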;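 also: modified DeaD lifespan yeast strain shifted to restrictive glucose medium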); conditions: OD615, 48 h, at 10 µM, hits give high values
Procedure, shortened: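 System: modified S. cerevisiae. Buffer or medium: CSMM-D glucose medium. Incubation: 4 h pre-growth plus 48 h compound exposure, 30 °C. Detection: absorbance (optical density) measured at 615 nm.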

[3] = viability gain of MRP-1-high H69AR cells under doxorubicin, pilot screen, MRP-1 activator project, CellTiter-Glo, duplicate (AID 807;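 active = viability increase at or above a cutoff of the median across tested compounds plus 3 SD, cut at about 8.5% in these data, passing the limit was not always enough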;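 also: compound pretreatment 18-22 h then 72 h combined with doxorubicin; 0% = doxorubicin alone and 100% = vehicle without doxorubicin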); conditions: H69AR viability with doxorubicin, CellTiter-Glo luminescence; at 10 µM; hits give high values
[4] = growth suppression of beta-catenin knockout HCT116, pilot screen, human colon tumor cells (AID 823;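 active = cell viability at or below a set limit in both duplicate runs, the limit being the all-compound median minus 4 SD, cut at about 23% in these data, passing the limit was not always enough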;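 also: 0% = wells killed by 20 µM Hyamine and 100% = untreated DMSO cell wells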); conditions: CellTiter-Glo, 60 h, at 10 µM, hits give low values
[5] = growth suppression of PTEN-deleted HCT116, pilot screen, cell-based, HCT116 clonal line, CellTiter-Glo (AID 824); conditions: 60 h, at 10 µM, hits give low values;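 also: 0% = 20 µM Hyamine control and 100% = vehicle cell control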
[6] = inhibitors of the yeast RAM network, pilot screen, dse1pr::URA3 reporter, 5-FOA selection (AID 869;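 active = inhibition over a set limit, the all-compound mean plus 3 SD, in both replicate runs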;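 also: 0% = DMSO wells with no growth and 100% = 10 µM 1-NA-PP1 with full growth; RAM network block rescues cells from 5-FOA so hits raise OD615 growth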); conditions: S. cerevisiae dse1pr::URA3 5-FOA growth, OD615, 2 d; at 10 µM; hits give high values; strain carries analog-sensitive mutant Cbk1 kinase
[7] = RAM signaling pathway blockade in yeast – S. cerevisiae, Pdr1DBD-CYC8 efflux-inhibited sensitized strain, primary screen (AID 1298;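 active = RAM network inhibition above 8.4% in each of two replicates, 3 SD over the compound average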;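 also: 0% = DMSO untreated cells without growth and 100% = 10 µM 1-NA-PP1 full growth; higher means more yeast growth rescued from 5-FOA killing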); conditions: S. cerevisiae cbk1-as DSE1-URA3 strain, 5-FOA growth OD615, 2 d; at 50 µM; hits give high values

CCOC(=O)Nc1ccc2ncn(C)c(=O)c2c1
inactive: growth inhibition [1] -16.6% | growth inhibition [2] -8.55% | viability increase [3] -5.77% | viability [4] 101% | viability [5] 94.8% | inhibition [6] -0.055% | RAM network inhibition [7] 1.08%

O=C(CN1CCN(c2ncccn2)CC1)N1CCN(C(c2ccccc2)c2ccccc2)CC1
inactive: growth inhibition [1] -1.1% | growth inhibition [2] -2.38% | viability increase [3] -3.26% | viability [4] 84.8% | viability [5] 85% | inhibition [6] 1.64% | RAM network inhibition [7] 0.61%

CCOCCCNC(=O)C(c1ccc(C)cc1)N(Cc1ccc2c(c1)OCO2)C(=O)CNC(C)=O (stereo not given)
inactive: growth inhibition [1] -8.64% | growth inhibition [2] 0.77% | viability increase [3] 0.84% | viability [4] 100% | viability [5] 102% | inhibition [6] 0.88% | RAM network inhibition [7] 2.3%

CCOCCn1c(SCc2ccc(F)cc2)nc2c1c(=O)[nH]c(=O)n2C
inactive: growth inhibition [1] -4.31% | growth inhibition [2] 5.57% | viability increase [3] -2.04% | viability [4] 99% | viability [5] 94.3% | inhibition [6] -0.925% | RAM network inhibition [7] -0.32%

O=C(O)CCC(=O)Nc1ccc(-c2nnc(-c3ccco3)o2)cc1
inactive: growth inhibition [1] -12.8% | growth inhibition [2] -4.63% | viability increase [3] -0.63% | viability [4] 102% | viability [5] 99.8% | inhibition [6] 1.61% | RAM network inhibition [7] 2.14%

COc1ccccc1S(=O)(=O)Cc1ccc(C(=O)N2CCCC2)o1
inactive: growth inhibition [1] -3.58% | growth inhibition [2] -4.36% | viability increase [3] -1.51% | viability [4] 108% | viability [5] 101% | inhibition [6] 0.935% | RAM network inhibition [7] 0.94%

Cc1nc2ccccc2c2oc(C(=O)N3CCc4ccccc4C3)cc12
inactive: growth inhibition [1] -17.8% | growth inhibition [2] -23.5% | viability increase [3] -3.07% | viability [4] 73.1% | viability [5] 72.5% | inhibition [6] 1.98% | RAM network inhibition [7] 3.91%

Cc1oc2cc(O)ccc2c(=O)c1Oc1ccccc1Br
inactive: growth inhibition [1] -15.9% | growth inhibition [2] -12.2% | viability increase [3] -3.45% | viability [4] 94% | viability [5] 84.4% | inhibition [6] 1.68% | RAM network inhibition [7] 2.42%

O=C1NCCCC1C(=O)NCCNC(=O)C(F)(F)F (stereo not given)
inactive: growth inhibition [1] -4.04% | growth inhibition [2] -0.705% | viability increase [3] -1.47% | viability [4] 101% | viability [5] 94.7% | inhibition [6] 0.3% | RAM network inhibition [7] 4.25%

COc1cc(-c2nc(-c3cccc(C)c3)no2)cc(OC)c1OC
inactive: growth inhibition [1] -5.34% | growth inhibition [2] -14.7% | viability increase [3] 0.46% | viability [4] 81.3% | viability [5] 81% | inhibition [6] 2.26% | RAM network inhibition [7] 9.46%

Cc1nnc(Sc2nc3c(c(=O)[nH]c(=O)n3C)n2Cc2ccccc2Cl)s1
inactive: growth inhibition [1] -9.12% | growth inhibition [2] -9.02% | viability increase [3] -2.89% | viability [4] 96.8% | viability [5] 90.5% | inhibition [6] 1.07% | RAM network inhibition [7] 2.84%

O=C(Nc1ccccc1)N1CCN(Cc2ccc3c(c2)OCO3)CC1
inactive: growth inhibition [1] 5.22% | growth inhibition [2] -15.8% | viability increase [3] -1.15% | viability [4] 101% | viability [5] 96.8% | inhibition [6] 1.25% | RAM network inhibition [7] 2.76%

CN(C)C(=O)Nc1cnc2ccccc2c1
inactive: growth inhibition [1] 0.64% | growth inhibition [2] -11.9% | viability increase [3] -0.11% | viability [4] 104% | viability [5] 99.3% | inhibition [6] 1.16% | RAM network inhibition [7] 1.97%

CC(=O)c1sc(NC(=O)c2ccccc2F)nc1C
inactive: growth inhibition [1] -10.4% | growth inhibition [2] -3.2% | viability increase [3] -0.32% | viability [4] 79% | viability [5] 75.2% | inhibition [6] 0.31% | RAM network inhibition [7] 0.74%

Cc1ccc(-c2nc(-c3ccccc3)no2)c(Cl)c1
inactive: growth inhibition [1] -6.6% | growth inhibition [2] -11.1% | viability increase [3] -4.72% | viability [4] 78.9% | viability [5] 78% | inhibition [6] 3.96% | RAM network inhibition [7] 3.45%
